Laboratory results as given in PMC4596243 (Cancer chemotherapy and pharmacology, 2013).
Where “and” joins values, the source holds several entries; their conditions need not be identical. Identical values can stand only once. Like-named read-outs stand apart in the source and are kept apart here. Values belong to the compound of their own block, whether it stands above or below them.

Legend:
[1] = format: in vivo, rat; settings: for AUC(0-inf): AUC0–∞
[2] = TMZ administered with TNP-470; murine glioma model; cited from earlier work
recurrent GBM = settings: cited from earlier work
U87 glioma = assay: In vivo susceptibility-contrast MRI of tumor vasculature after cediranib; design: species or system mice; settings: cediranib once daily
Summary of the method: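 Mice bearing brain U87 tumours imaged at 9.4T on day 12 (2 control, 2 given test compound once daily until sacrifice) or day 21 (3 control, 1 treated). Multi-echo gradient-echo (TR 400 ms) and spin-echo (TR 2000 ms), 16 coronal 1-mm slices, 0.1 mm in-plane, before/after i.v. Feridex 25 mg Fe/kg. Vessel size from (ΔR2*/ΔR2)^3/2; manual tumour ROIs versus mirrored contralateral ROIs, histograms compared.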

[3] = corrected for recovery, post-cediranib, individual animal
[4] = corrected for recovery, pre-cediranib, individual animal
[5] = post- vs pre-cediranib, tumor ECF, not statistically significant

T1/2 [1, 3]: 1.5 h and 1.7 h and 3.4 h
AUC(0-inf) ([1]; male, athymic, rat, tumor ECF (brain microdialysate), po, 50 mg/kg, corrected for recovery, post-cediranib, mean ± S.D.): 3720 ± 610 ng·h/mL
AUC(0-inf) ([1]; male, athymic, rat, tumor ECF (brain microdialysate), po, 50 mg/kg, corrected for recovery, pre-cediranib, mean ± S.D.): 1820 ± 640 ng·h/mL
AUC(0-inf) ([1]; male, athymic, rat, tumor ECF (brain microdialysate), po, 50 mg/kg, raw data, post-cediranib, mean ± S.D.): 2840 ± 400 ng·h/mL
AUC(0-inf) ([1]; male, athymic, rat, tumor ECF (brain microdialysate), po, 50 mg/kg, raw data, pre-cediranib, mean ± S.D.): 1310 ± 510 ng·h/mL
Cmax ([1]; male, athymic, rat, tumor ECF (brain microdialysate), po, 50 mg/kg, Cmax, corrected for recovery, post-cediranib, mean ± S.D.): 830 ± 450 ng/mL
Cmax ([1]; male, athymic, rat, tumor ECF (brain microdialysate), po, 50 mg/kg, Cmax, corrected for recovery, pre-cediranib, mean ± S.D.): 590 ± 220 ng/mL
half-life ([1]; male, athymic, rat, tumor ECF (brain microdialysate), po, 50 mg/kg, T1/2, corrected for recovery, post-cediranib, mean ± S.D.): 2 ± 0.9 h
half-life ([1]; male, athymic, rat, tumor ECF (brain microdialysate), po, 50 mg/kg, T1/2, corrected for recovery, pre-cediranib, mean ± S.D.): 1.7 ± 0.3 h
half-life ([1]; male, athymic, rat, tumor ECF (brain microdialysate), po, 50 mg/kg, T1/2, raw data, post-cediranib, mean ± S.D.): 2 ± 0.9 h
half-life ([1]; male, athymic, rat, tumor ECF (brain microdialysate), po, 50 mg/kg, T1/2, raw data, pre-cediranib, mean ± S.D.): 1.7 ± 0.3 h
increase in ECF-TMZ AUC0-∞ after cediranib administration [1, 5]: 2.0 fold and 2 fold
increase in ECF-TMZ Cmax after cediranib administration [1, 5]: 1.4 fold
SMILES: Cn1nnc2c(C(N)=O)ncn2c1=O [TMZ, temozolomide]
AUC0–∞ [1, 3]: 3120 ng·h/mL and 4520 ng·h/mL and 3870 ng·h/mL and 3100 ng·h/mL
Cmax [1, 3]: 1610 ng/mL and 650 ng/mL and 310 ng/mL and 1290 ng/mL and 640 ng/mL and 690 ng/mL
AUC0–∞ [1, 4]: 1730 ng·h/mL and 2380 ng·h/mL and 600 ng·h/mL and 2480 ng·h/mL and 1500 ng·h/mL and 1970 ng·h/mL and 2090 ng·h/mL
Cmax [1, 4]: 460 ng/mL and 620 ng/mL and 190 ng/mL and 710 ng/mL and 690 ng/mL and 900 ng/mL and 530 ng/mL
Cmax ([1]; raw data, pre-cediranib, TMZ 50 mg/kg oral, tumor ECF, individual animal): 510 ng/mL and 540 ng/mL and 380 ng/mL and 400 ng/mL and 470 ng/mL and 100 ng/mL

SMILES: CO[C@@H]1[C@H](OC(=O)NC(=O)CCl)CC[C@]2(CO2)[C@H]1[C@@]1(C)O[C@@H]1CC=C(C)C [TNP-470]
reduction of TMZ in tumor concentrations [2]: 50%

SMILES: COc1cc2c(Oc3ccc4[nH]c(C)cc4c3F)ncnc2cc1OCCCN1CCCC1 [cediranib]
progression-free survival (PFS) (recurrent GBM; cediranib monotherapy, recurrent GBM patients): increased progression-free survival
duration of tumor vessel normalization (recurrent GBM; once daily cediranib, patients with recurrent GBM, starting as early as one day after the treatment): at least 28 days
average vessel size (ΔR2*/ΔR2)^3/2 in treated tumor (U87 glioma; D12): lower compared to the contralateral ROI
effect on vessel size in treated tumor (U87 glioma; D21): not apparent
